Measurements taken from ChEMBL document CHEMBL1926616, “Design, synthesis and biological evaluation of novel glycosylated diphyllin derivatives as topoisomerase II inhibitors” (Eur J Med Chem, 2012).
Calls of active or inactive are those of the source. The calls are words filed in the database; no cut-off is given here.

Columns and labels:
[1] = test system: KB; assay: Cytotoxicity against human KB cells after 72 hrs by sulforhodamine B and MTT assay; assay type: functional, cell-based
Outline: (§1)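 Log-phase cells were plated overnight and exposed for 72 h to a 5-concentration gradient, in triplicate wells. SRB arm: 10% cold TCA fixation for 1 h at 4 °C, 4 mg/ml SRB in 1% acetic acid for 15 min, dye dissolved in 10 mM Tris-HCl, read at 520 nm. MTT arm: 5 mg/mL MTT for 4 h at 37 °C, SDS-isobutanol-HCl solubilisation for 12–20 h, read at 570 nm. IC50 by Logit method from at least 3 independent tests.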

[2] = test system: MCF7; assay: Cytotoxicity against human MCF7 cells after 72 hrs by sulforhodamine B and MTT assay; assay type: functional, cell-based; conditions: MCF7, 72 h; outline: as §1
[3] = test system: HCT-116; assay: Cytotoxicity against human HCT116 cells after 72 hrs by sulforhodamine B and MTT assay; assay type: functional, cell-based; conditions: HCT-116, 72 h; outline: as §1
[4] = biological target: DNA topoisomerase 2-alpha (Homo sapiens) (UniProt P11388); assay: Inhibition of human topoisomerase 2-mediated decatenation of kinetoplast DNA at 100 uM after 15 mins by agarose gel electrophoresis
Sequence of DNA topoisomerase 2-alpha (Homo sapiens) (P11388 whole entry): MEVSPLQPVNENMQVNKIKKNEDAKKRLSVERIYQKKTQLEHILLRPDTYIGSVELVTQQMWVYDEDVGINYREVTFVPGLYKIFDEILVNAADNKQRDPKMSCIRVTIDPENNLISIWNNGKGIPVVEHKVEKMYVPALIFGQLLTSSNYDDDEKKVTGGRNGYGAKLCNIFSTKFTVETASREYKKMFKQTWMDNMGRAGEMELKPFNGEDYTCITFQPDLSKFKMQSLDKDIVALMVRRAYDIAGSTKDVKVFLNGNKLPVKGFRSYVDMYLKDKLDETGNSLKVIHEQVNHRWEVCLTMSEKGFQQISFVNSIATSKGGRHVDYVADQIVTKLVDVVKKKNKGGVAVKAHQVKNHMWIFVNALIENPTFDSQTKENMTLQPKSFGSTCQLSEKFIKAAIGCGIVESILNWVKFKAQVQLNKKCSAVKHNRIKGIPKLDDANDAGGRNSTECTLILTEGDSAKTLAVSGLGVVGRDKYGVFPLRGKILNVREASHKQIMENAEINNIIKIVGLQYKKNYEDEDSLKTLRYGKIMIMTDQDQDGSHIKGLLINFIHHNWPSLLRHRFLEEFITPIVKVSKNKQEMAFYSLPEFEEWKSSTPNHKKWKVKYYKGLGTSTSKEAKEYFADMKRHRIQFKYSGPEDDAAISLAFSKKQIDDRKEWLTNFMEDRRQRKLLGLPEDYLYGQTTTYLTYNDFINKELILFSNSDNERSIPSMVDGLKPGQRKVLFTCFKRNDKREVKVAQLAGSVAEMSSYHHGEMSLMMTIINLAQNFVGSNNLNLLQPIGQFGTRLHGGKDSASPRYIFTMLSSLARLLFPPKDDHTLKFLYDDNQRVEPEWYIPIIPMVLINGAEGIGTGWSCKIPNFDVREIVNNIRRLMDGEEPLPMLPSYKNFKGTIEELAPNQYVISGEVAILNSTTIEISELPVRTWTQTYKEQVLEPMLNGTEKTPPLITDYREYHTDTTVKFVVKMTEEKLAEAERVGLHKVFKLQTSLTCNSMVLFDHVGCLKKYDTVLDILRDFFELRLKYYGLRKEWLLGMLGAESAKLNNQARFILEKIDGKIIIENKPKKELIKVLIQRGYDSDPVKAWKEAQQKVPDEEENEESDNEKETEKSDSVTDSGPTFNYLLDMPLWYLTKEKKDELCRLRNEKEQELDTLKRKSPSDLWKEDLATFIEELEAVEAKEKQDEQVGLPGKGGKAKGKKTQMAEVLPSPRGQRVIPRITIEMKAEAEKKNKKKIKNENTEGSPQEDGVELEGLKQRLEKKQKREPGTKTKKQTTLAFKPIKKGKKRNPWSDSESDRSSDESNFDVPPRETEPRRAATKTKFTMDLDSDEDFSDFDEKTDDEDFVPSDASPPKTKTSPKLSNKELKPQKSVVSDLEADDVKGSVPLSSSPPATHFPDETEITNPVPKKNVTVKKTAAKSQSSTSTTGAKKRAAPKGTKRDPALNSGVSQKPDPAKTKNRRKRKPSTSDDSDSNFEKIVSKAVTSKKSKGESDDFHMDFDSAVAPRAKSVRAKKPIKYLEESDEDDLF
Outline: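 ATP-dependent kDNA decatenation by 1 unit Topo II in 50 mM Tris-HCl pH 7.7, 50 mM KCl, 5 mM MgCl2, 1 mM ATP, 0.5 mM DTT, 0.5 mM EDTA and BSA, run for 15 min at 37 °C. Stopped with 10% SDS, then run on 1% agarose in TAE at 4 V/cm for 1 h and stained with ethidium bromide.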

[5] = test system: KB; assay: Resistance index, ratio of IC50 for vincristine-selected multi drug-resistant human KB cells to IC50 for human KB cells; assay type: functional
Outline: (§2)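 Resistance factor is the IC50 in the resistant line divided by the IC50 in the parental line. Both IC50s come from 72 h SRB/MTT growth-inhibition assays, derived by the Logit method from at least 3 independent tests.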

[6] = test system: KB; assay: Cytotoxicity against vincristine-selected multi drug-resistant human KB cells after 72 hrs by sulforhodamine B and MTT assay; assay type: functional, cell-based
Outline: (§3)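 Log-phase cells were seeded, preincubated (overnight for SRB, 24 h for MTT), then given a five-concentration gradient in triplicate wells for 72 h. For MTT, reagent was added for 4 h at 37 °C, solubilized in SDS-isobutanol-HCl for 12-20 h, and read at 570 nm. IC50 was derived by the Logit method from at least 3 independent tests.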

[7] = test system: K562; assay: Cytotoxicity against adriamycin-selected multi drug-resistant human K562 cells after 72 hrs by sulforhodamine B and MTT assay; assay type: functional, cell-based; conditions: K562, 72 h; outline: as §3
[8] = test system: K562; assay: Cytotoxicity against human K562 cells after 72 hrs by sulforhodamine B and MTT assay; assay type: functional, cell-based; conditions: K562, 72 h; outline: as §3
[9] = test system: K562; assay: Resistance index, ratio of IC50 for adriamycin-selected multi drug-resistant human K562 cells to IC50 for human K562 cells; assay type: functional; outline: as §2
[10] = test system: HL-60; assay: Induction of apoptosis in human HL60 cells assessed as DNA fragmentation at 10 uM after 36 hrs by gel electrophoresis; assay type: functional, cell-based
Outline: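 HL-60 cells were seeded and exposed to compound for 36 h. Harvested cells were lysed with an equal volume of 1.2% SDS, and the fragmented DNA was extracted and resolved by gel electrophoresis.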

| Structure (SMILES) | IC50 [1] [µM] | IC50 [2] [µM] | IC50 [3] [µM] | inhibition [4] | Ratio IC50 [5] | IC50 [6] [µM] | IC50 [7] [µM] | IC50 [8] [µM] | Ratio IC50 [9] | Activity [10] |
| --- | --- | --- | --- | --- | --- | --- | --- | --- | --- | --- |
| COc1cc2c(O[C@@H]3O[C@H](CO)[C@@H](O)[C@H](O)[C@H]3O)c3c(c(-c4ccc5c(c4)OCO5)c2cc1OC)C(=O)OC3 | > 10 | 2.44 | 9.67 | inactive | – | – | – | – | – | – |
| COc1cc([C@@H]2c3cc4c(cc3[C@@H](O[C@@H]3O[C@@H]5CO[C@@H](C)O[C@H]5[C@H](O)[C@H]3O)[C@H]3COC(=O)[C@H]23)OCO4)cc(OC)c1O [ETOPOSIDE] | 0.85 | 1.09 | 0.91 | inactive | 180.3 | 153 | 243 | 5.16 | 47.1 | – |
| COc1cc2c(O[C@H]3O[C@@H](C)[C@@H](O)[C@@H](O)[C@@H]3O)c3c(c(-c4ccc5c(c4)OCO5)c2cc1OC)C(=O)OC3 [PATENTIFLORIN B] | > 10 | 1.42 | > 10 | inactive | – | – | – | – | – | Active |
| COc1cc2c(O[C@@H]3O[C@H](CO)[C@H](O)[C@H](O)[C@H]3O)c3c(c(-c4ccc5c(c4)OCO5)c2cc1OC)C(=O)OC3 | 4.89 | 4.11 | > 10 | inactive | – | – | – | – | – | – |
| COc1cc2c(O[C@@H]3OC[C@H](O)[C@H](O)[C@H]3O)c3c(c(-c4ccc5c(c4)OCO5)c2cc1OC)C(=O)OC3 [ACUTISSIMALIGNAN A] | 6.88 | > 10 | > 10 | inactive | – | – | – | – | – | – |
| COc1cccc2c1C(=O)c1c(O)c3c(c(O)c1C2=O)C[C@@](O)(C(=O)CO)C[C@@H]3O[C@H]1C[C@H](N)[C@H](O)[C@H](C)O1 [DOXORUBICIN] | – | – | – | – | – | – | – | – | 132.2 | – |
| COc1cc2c(O[C@@H]3O[C@H](COCc4ccccc4)[C@@H](O)[C@H](O)[C@H]3O)c3c(c(-c4ccc5c(c4)OCO5)c2cc1OC)C(=O)OC3 | 0.015 | 0.028 | 0.036 | Active | – | – | – | – | – | – |
| COC[C@H]1O[C@@H](Oc2c3c(c(-c4ccc5c(c4)OCO5)c4cc(OC)c(OC)cc24)C(=O)OC3)[C@H](O)[C@@H](O)[C@H]1O | 4.1 | > 10 | > 10 | inactive | – | – | – | – | – | – |
| COc1cc2c(O[C@@H]3O[C@@H]4CO[C@@H](C(C)C)O[C@H]4[C@H](O)[C@H]3O)c3c(c(-c4ccc5c(c4)OCO5)c2cc1OC)C(=O)OC3 | 0.0006 | 0.0002 | 0.016 | Active | – | – | – | – | – | – |
